STAT3 act-1: increases IL-6 driven STAT3 reporter signal; activation (% of control), % at 5.6 µM; U3A cells, IL-6 STAT3-luciferase reporter, luminescence; 100% = signal with IL-6 EC80 alone; 0.91% of 190,000 active;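 active means activation above the screen-wide mean of compound activation plus 3 SD, cut at about 130% in these data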;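 further: 0% = background luminescence of wells with medium and substrate only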
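Detection: reporter luminescence signal / Assay system: STAT1-lacking human U3A cells, STAT3 luciferase reporter / Incubation: compound pre-incubation 1 h before IL-6, then 6 h stimulation at 37 °C / Control set: IL-6-only high control / Read-out: % activation relative to IL-6 control / Probe or stimulus: Interleukin-6, 33 ng/mL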
Platelet DG rel: platelet dense granule release activity. human platelet-rich plasma, SFLLRN dense granule ATP release, luminescence. inhibition, %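 (compounds screened at 7.5 µM in platelet-rich plasma)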. 0.22% of 300,000 active. AID 1663;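 active means mean replicate score, as percent of positive control, at or above 50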
STAT3 inh: STAT3 signaling inhibition. U3A cells, IL-6 STAT3-luciferase reporter, luminescence; host cell line lacks STAT1. inhibition, % at 5.5 µM. 0.89% of 190,000 active. AID 862;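 active means inhibition above the mean inhibition across all screened compounds plus 3 SD, cut at about 44% in these data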;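 further: 0% = DMSO only wells and 100% = 100 µM nifuroxazide control wells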
STAT1 blocker: reduces IFN-gamma driven STAT1 reporter signal; inhibition, % at 5.5 µM; 0.35% of 200,000 active; NIH 3T3 STAT1-luciferase reporter, luminescence;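 active means inhibition above a set limit, the mean inhibition across all tested compounds plus 3 SD, cut at about 34% in these data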;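 further: 0% = IFN-gamma with DMSO and 100% = IFN-gamma with 300 µM nifuroxazide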
PERK inhibitor: blocks human PERK kinase; Q9NZJ5; AID 1416; 0.17% of 220,000 active; inhibition, % at 5.6 µM; CHO PERK-DD fusion, SEAP luminescence translation reporter;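 active means inhibition above the mean inhibition of all tested compounds plus 3 SD, set separately per screening campaign, cut at about 2.9% in these data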;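 further: PERK kinase domain activated by AP20187 dimerizer at 100 nM; 0% = DMSO with dimerizer and 100% = rapamycin at 8.4 µM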
Target sequence (Q9NZJ5 whole entry, looked up, the tested form may be a part): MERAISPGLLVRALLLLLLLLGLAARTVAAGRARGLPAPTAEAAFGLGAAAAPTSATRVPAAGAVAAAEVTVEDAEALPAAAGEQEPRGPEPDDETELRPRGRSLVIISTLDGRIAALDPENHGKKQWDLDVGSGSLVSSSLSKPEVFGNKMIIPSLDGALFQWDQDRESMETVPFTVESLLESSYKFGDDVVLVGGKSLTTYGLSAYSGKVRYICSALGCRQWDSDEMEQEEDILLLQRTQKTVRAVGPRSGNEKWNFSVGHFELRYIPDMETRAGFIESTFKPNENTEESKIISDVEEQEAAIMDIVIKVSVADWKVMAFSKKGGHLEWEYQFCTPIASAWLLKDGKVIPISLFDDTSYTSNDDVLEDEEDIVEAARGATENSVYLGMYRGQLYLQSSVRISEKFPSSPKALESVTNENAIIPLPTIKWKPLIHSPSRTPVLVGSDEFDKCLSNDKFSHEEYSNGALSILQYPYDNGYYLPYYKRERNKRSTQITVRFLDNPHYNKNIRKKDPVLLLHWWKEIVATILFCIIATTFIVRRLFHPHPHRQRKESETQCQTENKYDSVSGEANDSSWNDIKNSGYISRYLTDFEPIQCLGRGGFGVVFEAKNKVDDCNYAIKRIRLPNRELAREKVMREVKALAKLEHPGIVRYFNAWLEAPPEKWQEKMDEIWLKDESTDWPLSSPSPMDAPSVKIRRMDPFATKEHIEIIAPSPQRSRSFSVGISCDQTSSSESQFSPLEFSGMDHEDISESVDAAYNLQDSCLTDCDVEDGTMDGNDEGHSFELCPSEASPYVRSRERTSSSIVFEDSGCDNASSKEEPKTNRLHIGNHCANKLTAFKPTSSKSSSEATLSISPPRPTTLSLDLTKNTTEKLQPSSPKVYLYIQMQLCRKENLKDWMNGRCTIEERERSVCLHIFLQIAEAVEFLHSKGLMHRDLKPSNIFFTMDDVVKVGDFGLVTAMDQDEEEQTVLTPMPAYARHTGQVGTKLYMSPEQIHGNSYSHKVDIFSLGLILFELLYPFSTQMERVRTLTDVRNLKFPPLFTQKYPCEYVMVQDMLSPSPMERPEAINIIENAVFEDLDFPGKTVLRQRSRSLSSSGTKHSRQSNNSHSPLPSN
STAT3 act-2: confirmation of STAT3 signaling activators; shares compounds with STAT3 act-1; U3A STAT3-luciferase reporter, IL-6 potentiation, luminescence; U3A cells lack STAT1; 100 means same as IL-6 alone; potentiation (% of control), % at 5.7 µM; 64% of 1,200 active; AID 1267;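 active means percent activation of the STAT3 luciferase reporter above a set limit taken from the earlier primary screen, cut at about 130% in these data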;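 further: 0% = background signal of medium plus substrate and 100% = median of IL-6 with DMSO wells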
NFkB act STAT3ct: counter-screen for STAT3 activators: NF-kappaB activation; shares compounds with STAT3 act-1; human cells, NF-kappaB reporter activation; activation (% of control), % at 5.7 µM; 11% of 1,200 active; AID 1309; in the data active means activation above about 120%;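 further: reporter induced by TNF-alpha stimulation; 100% = median of stimulated DMSO wells and 0% = no signal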
STAT1 act: activates STAT1, counter-screen to STAT3 activators | shares compounds with STAT3 act-1 | NIH 3T3 STAT1-luciferase reporter, IFN-gamma, luminescence | activation (% of control), % at 5.7 µM | 13% of 1,200 active | AID 1318;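 active means activation above the solvent-only control well mean plus 3 SD, set per screening run, cut at about 120% in these data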;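 further: 100% = IFN-gamma with DMSO median signal so 100% means no change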
* hit, by the source's call; nt = no result given. In the library only some 1.4% were active in any assay of this set; here they are far more common.

SMILES | STAT3 act-1 | Platelet DG rel | STAT3 inh | STAT1 blocker | PERK inhibitor | STAT3 act-2 | NFkB act STAT3ct | STAT1 act
O=C(COC(=O)c1ncc(Cl)c(Cl)c1Cl)Nc1cccnc1Cl | nt | -11 | nt | nt | nt | nt | nt | nt
Cc1cc(NC(=O)C2CC(=O)N(c3ccc(F)cc3)C2)no1 (stereo not drawn) | nt | 4 | nt | nt | nt | nt | nt | nt
COc1ccc(S(=O)(=O)N2CCN(c3ccc4nnc(-c5ccccc5)n4n3)CC2)cc1 | 143* | -41 | -41 | -4 | -1 | 120 | 107 | 113
Cc1ccc(NCC(=O)N/N=C/c2cc3ccccc3nc2Cl)cc1 | 178* | 0 | -90 | 9 | 0 | 171* | 113 | 107
COc1ccc(S(=O)(=O)Nc2nc3ccccc3s2)cc1OC | 154* | -16 | -56 | -2 | 0 | 142* | 100 | 94
N#CC1=C(N)Oc2n[nH]c(-c3cccs3)c2C1c1cccs1 (stereo not drawn) | 176* | 4 | -89 | 24 | 0 | 114 | 116 | 72
Cc1cc(NC(=O)CN2CC(C)OC(C)C2)n(-c2nc3ccccc3s2)n1 (stereo not drawn) | 150* | -5 | -59 | -2 | 0 | 133* | 102 | 102
CCn1cc(Cl)c(C(=O)N2N=C(c3ccc4ccccc4c3)CC2c2ccccc2O)n1 (stereo not drawn) | 102 | 10 | -4 | 0 | 1 | nt | nt | nt
Nc1c(C(=O)c2ccc(Br)s2)oc2ccccc12 | 177* | -1 | -82 | -4 | 1 | 158* | 115 | 110
O=C(O)c1cc(Nc2cc(Cl)c3nonc3c2[N+](=O)[O-])ccc1O | nt | 3 | nt | nt | nt | nt | nt | nt
CC(C)Cn1c(C(C)C)nc([N+](=O)[O-])c1Sc1ccc(Cl)cn1 | 98 | 6 | 5 | 12 | 0 | nt | nt | nt
CCN(CC)S(=O)(=O)c1cccc(-c2nnc(SCc3nc4ccccc4s3)o2)c1 | 139* | -2 | -46 | -13 | -1 | 122 | 111 | 115
COC(=O)c1n[nH]c2ccccc12 | 160* | -3 | -66 | 2 | 0 | 154* | 102 | 95
O=c1cc(-c2ccccc2)[nH]n1-c1nc2ccccc2[nH]1 | 155* | 3 | -53 | -14 | 0 | 141* | 157* | 141*
CCOC(=O)C1=C(CSc2nc(-c3ccccc3)ccc2C#N)OC(N)=C(C#N)C1c1ccccc1 (stereo not drawn) | 102 | 4 | -6 | -3 | 0 | nt | nt | nt
Cc1nnc(NC(=O)c2cccc(S(=O)(=O)N3CCc4ccccc43)c2)s1 | 89 | 1 | 12 | 8 | -1 | nt | nt | nt
O=C(NCCC(=O)N1CCN(c2ncccn2)CC1)c1ccccc1 | 139* | -7 | -42 | -12 | 0 | 102 | 105 | 99
O=C1c2ccccc2C(=O)N1OCc1ccccc1 | 137* | -2 | -40 | -10 | 1 | 114 | 103 | 105
Cc1ccc(-c2nnn3c2nc(Cl)c2ccccc23)cc1 | 147* | 4 | -41 | 10 | 1 | 145* | 112 | 102
NNC(=O)c1ccc2ccccc2n1 | 144* | nt | -38 | 1 | 0 | 141* | 105 | 100
Cc1ccc(-c2csc(Cc3nc(-c4cc5ccccc5oc4=O)cs3)n2)cc1 | 97 | -5 | 11 | 9 | 0 | nt | nt | nt
Cc1cccn2c(NC(=O)c3ccccc3F)c(-c3ccccc3)nc12 | nt | -2 | nt | nt | nt | nt | nt | nt
CC(=O)Nc1ccc(S(=O)(=O)NCCc2cc3ccc(C)c(C)c3[nH]c2=O)cc1 | nt | -3 | nt | nt | nt | nt | nt | nt
C=CCNC(=O)[C@H]1N2C(=O)c3ccccc3C2SC1(C)C (stereo partly drawn) | nt | -5 | nt | nt | nt | nt | nt | nt
O=C(C1CC=CCC1)N1CCC(CO)(Cc2ccc(Cl)cc2)CC1 (stereo not drawn) | 100 | 6 | 4 | -3 | 1 | nt | nt | nt
SMILES | STAT3 act-1 | Platelet DG rel | STAT3 inh | STAT1 blocker | PERK inhibitor | STAT3 act-2 | NFkB act STAT3ct | STAT1 act
N#Cc1c(C(F)(F)F)cc(C2CC2)nc1N1CCCC1 | 148* | -5 | -59 | 11 | 0 | 122 | 101 | 98
Cn1cccc1/C=N/NC(=O)CSc1nc2ccccc2n1C | nt | -22 | nt | nt | 0 | nt | nt | nt
COC(=O)c1ccccc1NC(=O)Nc1ccc(C(=O)N2CCCC2)cc1 | 93 | -7 | 11 | 3 | 1 | nt | nt | nt
CN(C)S(=O)(=O)c1cc(NC(=O)COC(=O)CCSc2ccc(Cl)cc2)ccc1Cl | 103 | -32 | 1 | 8 | 1 | nt | nt | nt
COc1ccc(OC)c(-c2cc(C(=O)N/N=C/c3cc(OC)c(OC)cc3OC)c3ccccc3n2)c1 | nt | -10 | nt | nt | nt | nt | nt | nt
O=C(NCCCN1CCOCC1)c1cccc(S(=O)(=O)Nc2cc(Cl)ccc2Cl)c1 | 99 | 0 | 3 | 7 | 1 | nt | nt | nt
COc1ccc(-c2nc(C#N)c(NCCCN(C)C)o2)cc1OC | 98 | 13 | 6 | -3 | 1 | nt | nt | nt
COC(=O)c1[nH]c(C)c(/C(O)=C2\C(=O)C(=O)N(CCN3CCOCC3)C2c2cccnc2)c1C (stereo not drawn) | 138* | -8 | -42 | -3 | 1 | 92 | 107 | 97
CSc1nc2cc(C)nn2c(-c2ccccc2Cl)c1C#N | nt | 10 | nt | nt | 1 | nt | nt | nt
O=C(O)c1cc(-c2ccc3c(c2)OCCO3)n[nH]1 | 102 | -3 | 0 | -3 | 2 | nt | nt | nt
COc1ccc2[nH]c(-c3cccc(F)c3)cc(=O)c2c1 | 148* | 0 | -60 | -30 | 0 | 119 | 130* | 126*
COc1cc(C(=O)N/N=C/C2CC=CCC2)cc(OC)c1OC (stereo not drawn) | 144* | -3 | -60 | -11 | -1 | 99 | 103 | 97
O=C(O)CCCC(=O)Nc1ccc2c(c1)oc1ccccc12 | nt | 0 | nt | nt | nt | nt | nt | nt
Cc1cc(-c2nn3c(-c4ccccc4)nnc3s2)c2ccccc2n1 | 156* | 6 | -66 | 31 | -1 | 139* | 99 | 81
CCn1cc(CN2CCc3c([nH]c4ccccc34)C2c2cccc(O)c2)c(C)n1 (stereo not drawn) | 142* | 4 | -41 | 11 | -1 | 140* | 102 | 89
COc1ccccc1N1CCN(C(=O)CCc2nnc3ccc(N4CCC(C)CC4)nn23)CC1 | nt | -2 | nt | nt | nt | nt | nt | nt
O=C(CCl)N(Cc1ccccc1)c1ccccc1 | 83 | -3 | 23 | 17 | 0 | nt | nt | nt
CCC(=O)Oc1oc(-c2ccccc2)nc1C=Nc1ccccc1OC | 144* | 10 | -50 | -1 | 1 | 129 | 115 | 99
N#C/C(=C(/O)CSc1n[nH]c(N)n1)c1nc2ccccc2[nH]1 | nt | -2 | nt | nt | 2 | nt | nt | nt
O=C(Nc1ccccc1)N1CCn2c1nc1ccccc12 | 161* | -8 | -69 | 3 | 0 | 139* | 99 | 95
CCOC(=O)Cc1cc(-c2ccccc2)nc2ccc3ccccc3c12 | 136* | 2 | -39 | -6 | 1 | 124 | 114 | 105

Screens: PubChem, several laboratories
